# Screening data deposited in PubChem by several laboratories.
# A selection: hits, their analogues and other compounds. The true share with any hit is near 2.1%.
# APJ agonist: agonists of human APJ apelin receptor | P35414 | CHO-K1 APJ PathHunter beta-arrestin, luminescence; 0% DMSO wells, 100% apelin | activation, % at 20 µM | actives 0.11% (n = 330,000);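 active means activation more than six SD over the plate average, tested at 20 µM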;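 further: 0% = DMSO alone and 100% = apelin-13 at 10 nM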
#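 Assay system – PathHunter CHO-K1 APJ (AGTRL-1) beta-arrestin reporter cells · Compound – one dose, 20 µM compound, 1% DMSO · Timing – compound 90 min 25 °C, reagent 1 h · Measured by – luminescence from split beta-galactosidase complementation, Galacton Star/Emerald II substrate · Measure – beta-arrestin recruitment to APJ as agonist activity, luminescent signal · Benchmarks – DMSO vs Apelin-13 10 nM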
# EBI2 block: blocks human EBI2 receptor beta-arrestin signaling. P32249. EBI2 beta-arrestin recruitment, luminescence, 7a,25-OHC stimulated. inhibition, % at 5 µM. actives 0.81% (n = 360,000). AID 651636; in the data active means inhibition above about 38%;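 further: enzyme fragment complementation signal reports receptor beta-arrestin coupling in cells; 0% = agonist plus DMSO wells and 100% = wells without agonist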
# CXCR6 inh: blocks human CXCR6 beta-arrestin recruitment; actives 0.36% (n = 360,000); O00574; CHO-K1 PathHunter CXCR6 beta-arrestin, luminescence; inhibition, % at 20 µM; in the data active means inhibition above about 34%, passing the limit was not always enough;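 further: antagonist mode with CXCL16 agonist at 10 nM final; 0% = 10 nM CXCL16 with DMSO and 100% = unstimulated wells without agonist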
# APJ antagonist: blocks the human apelin receptor APJ; inhibition, % at 20 µM; actives 0.32% (n = 330,000); CHO-K1 APJ beta-arrestin complementation, luminescence;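 active means inhibition above about 40% at 20 µM, limit read from the data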;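 further: cells challenged with 10 nM apelin-13 agonist together with compound; plate controls were apelin-13 plus DMSO wells for no effect and DMSO wells lacking apelin-13 for full effect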
# CCR6 antagonist: antagonists of human CCR6 receptor. CHO-K1 CCR6 PathHunter beta-arrestin, luminescence, CCL20-stimulated. actives 0.49% (n = 340,000). inhibition, % at 20 µM. P51684;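 active means compounds whose inhibition of the agonist-driven luminescence signal at 20 µM reaches about 50%, limit read from the data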;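 further: cells stimulated with CCL20 at 14 nM final; plate controls were DMSO with CCL20 for no effect and DMSO without agonist for full effect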
# m5-HT2A agonist: mouse HTR2A agonism via beta-arrestin recruitment; actives 0.66% (n = 360,000); CHO-K1 mHTR2A beta-arrestin complementation, luminescence; percent of 30 µM serotonin response; AID 624169; activation, % at 7.6 µM; P35363;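 active means activation above a run cutoff, the mean activation of all tested compounds plus 3 SD, cut at about 14% in these data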;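 further: 0% = plate median of compound wells and 100% = 30 µM serotonin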
# MOR ag counter: activates human mu opioid receptor in HTR2A counterscreen. shares compounds with m5-HT2A agonist. U2OS OPRM1 beta-arrestin PathHunter, luminescence; DMSO 0%, DAMGO 9.3 µM 100%. activation, % at 9.3 µM. actives 5.3% (n = 2,300). AID 624380;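 active means mean activation above the mean of DMSO-only wells plus 3 SD, cut at about 0.5% in these data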
# Target sequence (P35372 whole entry, looked up): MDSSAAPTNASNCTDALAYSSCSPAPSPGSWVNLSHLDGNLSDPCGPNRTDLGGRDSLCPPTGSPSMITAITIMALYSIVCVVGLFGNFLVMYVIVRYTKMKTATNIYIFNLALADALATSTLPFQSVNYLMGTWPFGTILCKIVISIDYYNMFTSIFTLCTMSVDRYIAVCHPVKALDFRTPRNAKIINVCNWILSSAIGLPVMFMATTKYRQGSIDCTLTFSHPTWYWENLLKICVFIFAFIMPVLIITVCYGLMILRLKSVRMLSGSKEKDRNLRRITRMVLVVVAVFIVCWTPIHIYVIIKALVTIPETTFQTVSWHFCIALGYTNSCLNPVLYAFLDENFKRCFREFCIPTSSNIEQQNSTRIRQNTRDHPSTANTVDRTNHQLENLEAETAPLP
# m5-HT2A ag conf: mouse HTR2A agonism confirmed; shares compounds with m5-HT2A agonist; CHO-K1 PathHunter beta-arrestin recruitment, luminescence; DMSO 0%, 30 µM serotonin 100%; activation, % at 7.6 µM; actives 19% (n = 2,300); AID 624381;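 active means mean activation across triplicates above the hit threshold derived in the original primary screen, cut at about 15% in these data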
# An asterisk follows results filed as active; · = not tested or not shown.
SMILES,APJ agonist,EBI2 block,CXCR6 inh,APJ antagonist,CCR6 antagonist,m5-HT2A agonist,MOR ag counter,m5-HT2A ag conf
Cn1c(NC(=O)C[n+]2cc(-c3ccc(F)cc3)n3c2CCC3)cc(=O)n(C)c1=O,2,17,5,12,6,15*,-1,-3
Nc1nc2n(n1)C(c1ccc(Cl)cc1)CC(c1ccc(F)cc1)N2 (stereo not given),-2,-5,-2,16,-2,2,·,·
Cc1ccc[n+](/C(=C\C(=C=[N-])C#N)C(=O)c2ccc(Cl)cc2)c1,1,-11,10,0,0,17*,-1,-2
CC(C)c1ccc(N(CC(=O)NC(C)(C)C)C(=O)CCC(=O)Nc2nccs2)cc1,-1,-5,2,12,11,29*,-1,-3
Cc1cccc(CN2CCN(C3CN(Cc4ccc(F)cc4)S(=O)(=O)C3)CC2)c1 (stereo not given),·,-4,-3,·,·,18*,-1,1
CN1OC[C@@H]2CN(C(=S)NCCc3ccccc3)[C@H](c3ccccc3Br)C[C@@H]21,·,9,2,·,·,-6,·,·
Cc1cc(C=O)c(C)n1-c1ccc(N2CCOCC2)cc1,0,-20,-6,-12,10,16*,-1,-2
O=C(O)c1ccccc1Nc1ccnc(C(F)(F)F)c1,1,3,-7,15,-6,19*,-1,-1
COc1ccccc1N1CCN(C(=O)c2ccc3nc(-c4ccco4)c(-c4ccco4)nc3c2)CC1,5,-8,4,-22,12,0,·,·
CC1CCCCN1CCNC(=O)C1CCN(S(=O)(=O)N2CCCCC2)CC1 (stereo not given),3,-3,0,-1,4,15*,0,-2
CC(=O)N1CCN(C(=O)c2ccc(S(=O)(=O)Nc3ccccc3Cl)cc2)CC1,-2,-9,1,-22,-5,16*,0.9*,6
Cc1nn(CC2CC2)c(=O)n1-c1cccc(Cl)c1,0,-5,10,-8,-1,20*,0,-3
CC(C)(C)OC(=O)N[C@@H](Cc1ccccc1)c1nnc(S(=O)(=O)Cc2ccccc2)o1,-8,·,·,39,·,·,·,·
COc1ccc(-c2cc(=O)oc3cc(OCC(=O)N4C[C@H]5C[C@@H](C4)c4cccc(=O)n4C5)ccc23)cc1,-3,10,-1,-64,0,-1,·,·
Cn1cc(-c2nnc(-c3ccccc3)o2)c2ccccc21,-9,-6,-6,8,10,-2,·,·
COc1ccccc1-c1ccc2c(c1)C(C)(Cc1ccc(Cl)c(Cl)c1)C(=O)N2 (stereo not given),·,12,2,·,·,23*,-1,-4
O=C(c1cccc(C(=O)N2CCN(Cc3ccccc3)CC2)c1)N1CCN(Cc2ccccc2)CC1,-1,5,-4,-5,7,0,·,·
Cc1cc(NC(=O)c2cc([N+](=O)[O-])ccc2Cl)no1,4,-17,-3,-5,-16,17*,0,-2
CCOC(=O)Cc1nnc(NC(=O)C(CC)Sc2nncn2C)s1 (stereo not given),-3,-6,0,10,1,14*,-1,-4
COc1ccc(NC(=O)C2CC(=O)N(c3ccccc3C)C2)c(OC)c1 (stereo not given),0,-10,1,8,7,15*,-1,-3
S=C(c1ccccc1)N1CCN(c2ccccc2)CC1,·,4,3,·,14,-6,·,·
COc1ccc(OCC(=O)N/N=C2\CCc3ccccc32)cc1,-3,8,-10,12,6,-5,·,·
COc1ccc(OC)c(NC(=O)CSCc2cnn(-c3ccccc3)c2-n2cccc2)c1,-4,15,-3,10,13,4,·,·
CSc1cccc(NC(=O)C2CC(=O)N(c3ccc4c(c3)OCCO4)C2)c1 (stereo not given),·,-5,8,·,·,-6,·,·
O=[N+]([O-])c1cccc2cnccc12,·,-1,-11,·,6,15*,0,1
SMILES,APJ agonist,EBI2 block,CXCR6 inh,APJ antagonist,CCR6 antagonist,m5-HT2A agonist,MOR ag counter,m5-HT2A ag conf
COc1ccc(C2=NS(=O)(=O)N(C)C(C(=O)N3C(C)CCCC3C)=C2)cc1 (stereo not given),-2,5,-3,15,16,-6,·,·
O=C(CN1CCN(Cc2ccccc2F)C1=O)NCCc1ccc(Cl)cc1,-1,6,-1,-2,16,16*,-1,-7
CN(C(=O)COC(=O)COc1ccc(Cl)cc1)C1CCCCC1,-3,3,-7,-30,-14,-6,·,·
COC(=O)[C@@H](Cc1ccccc1)NC(=O)[C@H]1O[C@@H](n2cnc3c(N)ncnc32)[C@H](O)[C@@H]1O,·,0,-9,·,·,1,·,·
COC(=O)c1ccccc1NC(=O)N1CCN(S(=O)(=O)c2ccc(Cl)cc2)CC1,-1,2,3,13,21,17*,-1,-3
O=C(c1ccc(OCc2cn3ccccc3n2)cc1)N1CCN(S(=O)(=O)c2ccccc2F)CC1,0,-1,-7,6,3,20*,0,-2
CCc1cccc(CC)c1NC(=O)COC(=O)C1(C)CC1(Cl)Cl (stereo not given),-1,4,4,15,20,17*,-1,-4
COC(=O)N1CCN(c2ccc(Cl)c(Cl)c2)CC1,-6,0,-4,-12,4,0,·,·
CCC(=O)Nc1c(C#N)c2nc3ccccc3nc2n1C1CCCCC1,-4,2,2,10,10,2,·,·
CCCn1cc([C@@H]2C[C@H]3CN(Cc4cccc(Cl)c4)C(=O)[C@]34CCCN24)c(C)n1,-3,4,-2,-3,11,2,·,·
COc1cc(C(=O)Nc2cccc(-c3nncn3C)c2)cc(OC)c1OC,0,8,4,7,1,15*,-1,-4
CCOC(=O)C1=C(CC)Nc2ccccc2N/C1=N\S(=O)(=O)c1cccc(C(C)=O)c1,-2,-5,-12,-9,8,20*,0,-3
COC(=O)c1ccc(N2CCN(C)CC2)c(NC(=O)COc2cccc(C)c2)c1,1,-3,-9,-1,16,-3,·,·
N#Cc1c(N)nc(SCc2ccccc2)c(C#N)c1-c1ccco1,-5,19,1,-9,12,15*,0,-3
Cc1ccc(S(=O)(=O)N(C)c2ccc(OC(=O)COc3ccccc3)cc2)cc1,-4,-11,5,-9,14,0,·,·
